Measurements from paper PMC11376197 (Chemical Science, 2024).

Experiments:
Assay in all cases: Cell viability assay
[1] = tested on: MRC-5 (non-cancerous lung fibroblasts); format: cell-based; settings: read-out: IC50 MRC-5; 96 h of incubation
In short: (§1)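 Cell lines were exposed to test compounds for 96 h, with cisplatin as a reference. Complexes came from DMSO stocks and cisplatin from water stocks. Antiproliferative activity is expressed as IC50.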

[2] = tested on: OVCAR-3 (high-grade serous ovarian cancer cells); format: cell-based, human; settings: read-out: IC50 OVCAR-3; 96 h of incubation
In short: as §1

[3] = tested on: HCT116 (colon cancer cells); format: cell-based, human; settings: read-out: IC50 HCT116; 96 h of incubation
In short: as §1

[4] = tested on: A2780 (cisplatin-sensitive ovarian cancer cells); format: cell-based, human; settings: read-out: IC50 A2780; 96 h of incubation
In short: as §1

What does the source list for `N.N.[Cl][Pt][Cl]` [Cisplatin]?
IC50 [1]: 2000 ± 1000 nM; IC50 [2]: 3100 ± 200 nM; IC50 [3]: 7900 ± 800 nM; IC50 [4]: 600 ± 200 nM
